Laboratory results from ChEMBL document CHEMBL2331329, “Synthesis and biological evaluation of 2-(alkoxycarbonyl)-3-anilinobenzo[b]thiophenes and thieno[2,3-b]pyridines as new potent anticancer agents” (J Med Chem, 2013).
The source made the active and inactive calls. The calls are words filed in the database; no cut-off is given here.

Columns and labels:
HeLa [1] = assay: Cell cycle arrest in human HeLa cells assessed as accumulation at G2/M phase after 24 hrs by propidium iodide staining-based flow cytometry; assay type: functional
Procedure, shortened: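 Jurkat, HT-29 and HeLa cells in exponential growth (5 × 10^5 cells) treated 24 h at a range of concentrations. Fixed in ice-cold 70% ethanol, lysed with buffer containing RNase A and 0.1% Triton X-100, stained with propidium iodide. DNA content read by flow cytometry and the percentage of cells per cycle phase derived from DNA histograms.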

[2] = Selectivity ratio of IC50 for human CEM cells to IC50 for human PHA-stimulated PBL cells; assay type: ADME, cell-based; settings: CEM cells and PHA-stimulated PBL cells, read-out: Ratio IC50
HeLa [3] = assay: Cell cycle arrest in human HeLa cells assessed as variation in cyclin B expression at 10 to 100 nM after 24 to 48 hrs by Western Blot analysis; assay type: functional, cell-based
Procedure, shortened: (§1)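 HeLa cells exposed to 10 or 100 nM for 24 or 48 h, washed in ice-cold PBS, lysed on ice 30 min, spun at 15000g at 4 °C. 20 μg protein run on 7.5–15% SDS–PAGE, blotted to PVDF, blocked overnight at 4 °C. Primary antibodies 2 h at room temperature, peroxidase secondary 60 min, ECL detection, β-actin reprobe as loading control.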

HeLa [4] = assay: Induction of apoptosis in human HeLa cells assessed as decrease in unphosphorylated Mcl-1 at 10 to 100 nM after 24 hrs by Western Blot analysis; assay type: functional, cell-based; procedure, shortened: as §1
HeLa [5] = assay: Induction of apoptosis in human HeLa cells assessed as reduction of Xiap expression at 10 nM after 24 hrs by Western Blot analysis; assay type: functional, cell-based; procedure, shortened: as §1
[6] = Antitumor activity against mouse BNL 1ME A.7R.1 cells xenografted in Balb/c mouse assessed as reduction in tumor growth at 5 mg/kg, ip QD for 7 days; assay type: functional; parameters: scale not given: the % may be the effect or the level left; settings: route intraperitoneal
Procedure, shortened: (§2)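 Male Balb/c mice, 8 weeks old, given 10^7 syngeneic BNL 1ME A.7R.1 hepatoma cells subcutaneously in the dorsal region in 200 μL PBS. Randomised to groups of five. Dosed intraperitoneally once daily for 7 days at 5 mg/kg in 0.9% NaCl with 5% PEG 400 and 0.5% Tween 80, against vehicle and CA-4P. Tumours measured daily by caliper, V = AB2/2; body weight recorded. Mean ± SEM.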

HeLa [7] = assay: Induction of apoptosis in human HeLa cells assessed as PARP cleavage at 10 nM after 24 hrs by Western Blot analysis; assay type: functional, cell-based; procedure, shortened: as §1
HeLa [8] = assay: Cell cycle arrest in human HeLa cells assessed as reduction in phosphorylated cdc2 Tyr15 level at 10 to 100 nM after 24 to 48 hrs by Western Blot analysis; assay type: functional, cell-based; procedure, shortened: as §1
HeLa [9] = assay: Induction of apoptosis in human HeLa cells assessed as early apoptotic cells at 10 to 100 nM by annexin V-FITC and propidium iodide staining-based flow cytometry; assay type: functional, cell-based; settings: TDE = time-dependent effect
Procedure, shortened: (§3)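 HeLa cells treated 24 or 48 h, then co-labelled with annexin-V–FITC and propidium iodide. Flow cytometry with 488 nm excitation and emission at 525 nm (FITC) and 585 nm (PI); early apoptotic cells counted as annexin-V+/PI−. Mean ± SEM of three independent experiments.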

HeLa [10] = assay: Induction of apoptosis in human HeLa cells assessed as ROS production at 10 to 100 nM after 24 to 48 hrs by HE staining-based flow cytometry relative to control; assay type: functional, cell-based
Procedure, shortened: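 HeLa cells treated 24 or 48 h, then stained with H2-DCFDA or hydroethidine. ROS read by flow cytometry against untreated control. Mean ± SEM of three independent experiments.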

Mus musculus = assay: Toxicity in Balb/c mouse xenografted with mouse BNL 1ME A.7R.1 cells assessed as decrease in body weight at 5 mg/kg, ip; assay type: organism-based; parameters: dose 5 mg/kg, route intraperitoneal; settings: in vivo; procedure, shortened: as §2
MCF7 [11] = assay: Cytotoxicity against human MCF7 cells after 72 hrs by MTT assay; assay type: functional, cell-based; settings: MCF7, 72 h
A549 [12] = assay: Resistance index, ratio of IC50 for human A549-T12 cells to IC50 for human A549 cells; assay type: functional
Procedure, shortened: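 Mean ± SE of at least three independent experiments. Resistance ratio = IC50 in resistant line/IC50 in nonresistant line.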

[13] = Cytotoxicity against human CEM/VBL100 cells after 72 hrs by MTT assay; assay type: functional, cell-based; settings: CEM/VBL100, 72 h
Procedure, shortened: (§4)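 MTT viability test: 8 × 10^3 cells per well settled 18 h at 37 °C, 5% CO2, then given fresh medium with compound (from 10 mM DMSO stocks, final DMSO ≤0.25%) for 72 h. […] CEMVbl-100 is a vinblastine-selected P-gp line; LoVoDoxo is grown in Ham's F12 with 0.1 μg/mL doxorubicin. Resistance index = resistant IC50/parental IC50.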

HeLa [14] = assay: Induction of apoptosis in human HeLa cells assessed as caspase-3 cleavage at 10 to 100 nM after 24 to 48 hrs by Western Blot analysis; assay type: functional, cell-based; procedure, shortened: as §1
Jurkat [15] = assay: Cytotoxicity against human Jurkat cells after 72 hrs by MTT assay; assay type: functional, cell-based
Procedure, shortened: (§5)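 Cells plated at 8 × 10^3 per well, 18 h at 37 °C, 5% CO2, then fresh medium with graded compound concentrations (DMSO ≤0.25%) for 72 h. Jurkat, SEM, HL-60 grown in RPMI-1640; A549, HeLa, HT-29, MCF-7 in DMEM; 10% FBS with penicillin/streptomycin. MTT viability read-out; IC50 vs 0.25% DMSO controls; mean ± SE of at least three independent experiments.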

A549 [16] = assay: Cytotoxicity against human A549 cells after 72 hrs by MTT assay; assay type: functional, cell-based; settings: A549, 72 h
[17] = Cytotoxicity against human SEM cells after 72 hrs by MTT assay; assay type: functional, cell-based; procedure, shortened: as §5
LoVo [18] = assay: Resistance index, ratio of IC50 for human LoVo/DX cells to IC50 for human LoVo cells; assay type: functional; procedure, shortened: as §4
MCF7 [19] = assay: Ratio of Combretastatin A-4 IC50 to compound IC50 for human MCF7 cells; assay type: functional
HL-60 = assay: Ratio of Combretastatin A-4 IC50 to compound IC50 for human HL60 cells; assay type: functional
Jurkat [20] = assay: Ratio of Combretastatin A-4 IC50 to compound IC50 for human Jurkat cells; assay type: functional
LoVo [21] = assay: Cytotoxicity against human LoVo cells after 72 hrs by MTT assay; assay type: functional, cell-based; procedure, shortened: as §4
CCRF-CEM = assay: Resistance index, ratio of IC50 for human CEM/VBL100 cells to IC50 for human CEM cells; assay type: functional; procedure, shortened: as §4
A549 [22] = assay: Ratio of Combretastatin A-4 IC50 to compound IC50 for human A549 cells; assay type: functional
HT-29 = assay: Cytotoxicity against human HT-29 cells after 72 hrs by MTT assay; assay type: functional, cell-based; settings: HT-29, 72 h
HeLa [23] = assay: Induction of apoptosis in human HeLa cells assessed as survivin phosphorylation on Thr32 after 24 to 48 hrs by Western Blot analysis; assay type: functional, cell-based; procedure, shortened: as §1
Bos taurus = species: Bos taurus; assay: Displacement of [3H]colchicine from bovine brain tubulin at 1 uM after 20 mins by turbidimetric analysis
HeLa [24] = assay: Induction of apoptosis in human HeLa cells assessed as early apoptotic cells after 24 to 48 hrs by annexin V-FITC/Propidium iodide staining-based flow cytometry; assay type: functional, cell-based; procedure, shortened: as §3

COC(=O)c1sc2cc(OC)ccc2c1Nc1cc(OC)c(OC)c(OC)c1
Activity (HeLa [1]): Dose-dependent effect
selectivity ratio [2]: 2000
Activity (HeLa [3]): inactive
Activity (HeLa [4]): Active
Activity (HeLa [5]): Active
Activity [6]: 68.5%
Activity (HeLa [7]): Active
Activity (HeLa [8]): Active
Activity (HeLa [9]): tde
Activity (HeLa [10]): Active
Activity (Mus musculus): Toxic
IC50 (MCF7 [11]): 0.7 nM
Ratio IC50 (A549 [12]): 1.5
IC50 [13]: 1.3 nM
Activity (HeLa [14]): Active
IC50 (Jurkat [15]): 1.7 nM
IC50 (A549 [16]): 8.5 nM
IC50 [17]: 10.3 nM
Ratio IC50 (LoVo [18]): 1.3
Ratio IC50 (MCF7 [19]): 2
Ratio IC50 (HL-60): 2
Ratio IC50 (Jurkat [20]): 2
IC50 (LoVo [21]): 0.3 nM
Ratio IC50 (CCRF-CEM): 0.4
Ratio IC50 (A549 [22]): 2
IC50 (HT-29): 0.9 nM
Activity (HeLa [23]): Active
inhibition (Bos taurus): 85%
Activity (HeLa [24]): Dose-dependent effect
